Assay results reported in ChEMBL document CHEMBL4196158, “New Class of Selective Estrogen Receptor Degraders (SERDs): Expanding the Toolbox of PROTAC Degrons” (ACS Med Chem Lett, 2018).
pIC50: −log10 of the molar value. The source made the active and inactive calls. The calls are words filed in the database; no cut-off is given here.

Legend:
[1] = biological target: T1, Estrogen receptor (Homo sapiens) (UniProt P03372); experiment: Displacement of [3H]estradiol from human full length ERalpha after 18 to 24 hrs by scintillation counting method
T1 sequence (whole entry): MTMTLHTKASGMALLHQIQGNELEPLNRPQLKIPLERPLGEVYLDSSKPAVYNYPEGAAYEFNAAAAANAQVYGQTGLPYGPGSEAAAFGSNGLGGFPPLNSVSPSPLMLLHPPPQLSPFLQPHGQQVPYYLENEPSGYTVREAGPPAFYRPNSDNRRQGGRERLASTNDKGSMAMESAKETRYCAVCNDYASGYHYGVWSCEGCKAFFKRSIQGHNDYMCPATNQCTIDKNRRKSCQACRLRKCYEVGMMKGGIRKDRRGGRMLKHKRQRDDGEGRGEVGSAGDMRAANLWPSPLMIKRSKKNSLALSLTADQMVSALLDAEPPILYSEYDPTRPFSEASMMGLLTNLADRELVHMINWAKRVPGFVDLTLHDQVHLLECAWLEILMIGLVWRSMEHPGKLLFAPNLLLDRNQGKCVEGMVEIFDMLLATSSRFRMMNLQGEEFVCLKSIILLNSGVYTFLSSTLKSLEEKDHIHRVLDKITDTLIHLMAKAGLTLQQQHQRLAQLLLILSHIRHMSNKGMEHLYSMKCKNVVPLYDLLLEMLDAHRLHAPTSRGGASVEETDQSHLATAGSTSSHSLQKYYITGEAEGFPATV

MCF7 [2] = experiment: Antiproliferative activity against human MCF7 cells assessed as cell proliferation after 6 days by MTT assay relative to control; type: functional; design: concentration or dose not given beside the values
How it was run: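 MCF-7 cells kept in complete medium, dosed across a concentration range (log scale ~10^-11 to 10^-5 M) for 6 days; cell density read by MTT. Average ± SEM of 4 measurements, n = 3 unless noted. IC50 taken from dose-response. Efficacy given as relative proliferation rate at highest dose versus vehicle, with the fulvestrant level set to zero.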

[3] = Proteolysis targeting chimera activity in human MCF7 cells assessed as induction of E3 ubiquitin ligase-mediated ERalpha degradation by proteasome after 24 hrs by in-cell Western assay; type: cell-based; settings: MCF7, 24 h
How it was run: (§1)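 MCF-7 cells in stripped medium were dosed across a concentration range (log ~10^-11 to 10^-5 M) for 24 h, and ERα was quantified by in-cell Western. Average ± SEM of 4 measurements, n = 3 unless noted. IC50 derived from the dose-response curve. Efficacy is the ERα level at the highest dose, as % of vehicle control.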

MCF7 [4] = experiment: Proteolysis targeting chimera activity in human MCF7 cells assessed as induction of E3 ubiquitin ligase-mediated ERalpha level after 24 hrs by in-cell Western assay relative to control; type: cell-based; design: concentration or dose not given beside the values; how it was run: as §1
MCF7 [5] = experiment: Antiproliferative activity against human MCF7 cells after 6 days by MTT assay; settings: MCF7, 144 h
MCF7 [6] = experiment: Proteolysis targeting chimera activity in human MCF7 cells assessed as induction of E3 ubiquitin ligase-mediated ERalpha level after 24 hrs by in presence of proteasome inhibitor MG132 by in-cell Western assay; type: cell-based
[7] = biological target: T1, Estrogen receptor (Homo sapiens); experiment: Antagonist activity at ERalpha in human […] assessed as inhibition of estradiol-induced PgR gene expression level at 3 uM after 24 hrs by qRT-PCR method; type: cell-based
How it was run: (§2)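 MCF-7 cells exposed 24 h to 3 µM compound with or without 1 nM estradiol (E2); transcript levels of PgR, pS2 and GREB1 quantified by qRT-PCR.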

[8] = biological target: T1, Estrogen receptor (Homo sapiens); experiment: Antagonist activity at ERalpha in human […] assessed as inhibition of estradiol-induced pS2 gene expression level at 3 uM after 24 hrs by qRT-PCR method; type: cell-based; how it was run: as §2
[9] = biological target: T1, Estrogen receptor (Homo sapiens); experiment: Antagonist activity at ERalpha in human […] assessed as inhibition of estradiol-induced GREB1 gene expression level at 3 uM after 24 hrs by qRT-PCR method; type: cell-based; how it was run: as §2

SMILES | RBA [1] | Activity (MCF7 [2]) | pIC50 [3] | Activity (MCF7 [4]) | pIC50 (MCF7 [5]) | Activity (MCF7 [6]) | inhibition [7] | inhibition [8] | inhibition [9]
O=C(NCCCCOc1ccc(C(=C2C3CC4CC(C3)CC2C4)c2ccc(O)cc2)cc1)[C@@H]1C[C@@H]2C=C[C@H]1C2 | 37% | 42% | 9.30 | 53% | 8.05 |  |  |  | 
O=C(NCCCCOc1ccc(C(=C2C3CC4CC(C3)CC2C4)c2ccc(O)cc2)cc1)C1CCCCCC1 | 30% | 15% |  | 76% | 8.30 |  |  |  | 
O=C(NCCOc1ccc(C(=C2C3CC4CC(C3)CC2C4)c2ccc(O)cc2)cc1)C12CC3CC(CC(C3)C1)C2 | 21% | 16% |  | 76% | 7.77 |  |  |  | 
O=C(NCCCCOc1ccc(C(=C2C3CC4CC(C3)CC2C4)c2ccc(O)cc2)cc1)C1CCCCC1 | 28% | 13% | 9.40 | 35% | 9.22 | inactive |  |  | 
C[C@]12CC[C@@H]3c4ccc(O)cc4C[C@@H](CCCCCCCCC[S+]([O-])CCCC(F)(F)C(F)(F)F)[C@H]3[C@@H]1CC[C@@H]2O (stereo partly specified) [FULVESTRANT] | 61% | 0% | > 10.00 | 9% | > 10.00 |  |  |  | 
O=C(NCCCCOc1ccc(C(=C2C3CC4CC(C3)CC2C4)c2ccc(O)cc2)cc1)C1CCC(F)(F)CC1 | 30% | 20% |  | 67% | 8.40 |  |  |  | 
O=C(NCCCCOc1ccc(C(=C2C3CC4CC(C3)CC2C4)c2ccc(O)cc2)cc1)C1CCC1 | 70% | 15% |  | 69% | 8.52 |  |  |  | 
CC(C)C[C@H](NC(=O)OC(C)(C)C)C(=O)NCCCCOc1ccc(C(=C2C3CC4CC(C3)CC2C4)c2ccc(O)cc2)cc1 | 14% | 20% | 6.20 | 56% | 7.44 |  |  |  | 
O=C(NCCCCOc1ccc(C(=C2C3CC4CC(C3)CC2C4)c2ccc(O)cc2)cc1)C12CC3CC(CC1C3)C2 | 17% | 42% | 8.70 | 71% | 7.92 |  |  |  | 
CC(C)(C)OC(=O)N[C@@H](Cc1c[nH]c2ccccc12)C(=O)NCCCCOc1ccc(C(=C2C3CC4CC(C3)CC2C4)c2ccc(O)cc2)cc1 | 20% | 16% | 9.30 | 45% | 7.80 |  | Active | Active | Active
CC(C)(C)OC(=O)N[C@@H](Cc1ccccc1)C(=O)NCCCCOc1ccc(C(=C2C3CC4CC(C3)CC2C4)c2ccc(O)cc2)cc1 | 14% | 25% | 6.51 | 71% | 8.15 |  |  |  | 
O=C(NCCCOc1ccc(C(=C2C3CC4CC(C3)CC2C4)c2ccc(O)cc2)cc1)C12CC3CC(CC(C3)C1)C2 | 26% | 13% | 8.52 | 42% | 8.05 |  | Active | Active | Active
O=C(NCCCCOc1ccc(C(=C2C3CC4CC(C3)CC2C4)c2ccc(O)cc2)cc1)[C@H]1CC[C@H](C(F)(F)F)CC1 | 10% | 13% | 8.70 | 31% | 9.30 |  | Active | Active | Active
CC12CC3CC(C)(C1)CC(C(=O)NCCCCOc1ccc(C(=C4C5CC6CC(C5)CC4C6)c4ccc(O)cc4)cc1)(C3)C2 | 6% | 57% | 8.00 | 42% | 8.30 |  |  |  | 
O=C(NCCCCOc1ccc(C(=C2C3CC4CC(C3)CC2C4)c2ccc(O)cc2)cc1)C12CC3CC(CC(C3)C1)C2 | 11% | 13% | 8.22 | 51% | 7.89 |  |  |  | 
